Results on six molecules are retold here after ChEMBL document CHEMBL2380254, “Optimization of tocotrienols as antiproliferative and antimigratory leads” (Eur J Med Chem, 2013).

Experiment [1] can be described thus: Antiproliferative activity against mouse +SA cells by MTT assay. The experiment is classed as functional, cell-based. Conditions: +SA cell. In short, it runs like this: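 Mouse +SA mammary epithelial cells in serum-free DMEM/F12 with BSA, transferrin, insulin and EGF. Compounds from DMSO stock conjugated to BSA (overnight, 37 °C); 0–40 µM, final DMSO <0.1%. MTT 0.42 mg/mL for 4 h at 37 °C, isopropanol solubilization, OD 570 nm. Cell number from a standard curve; IC50 by non-linear regression.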
In general terms: Tetrazolium dyes change colour on reduction, which living cells bring about.

Another experiment deals with NCI-H226. Briefly: Growth inhibition of human NCI-H226 cells assessed as cell growth at 10 uM after 48 hrs by sulforhodamine B assay. The experiment is classed as functional. Conditions: NCI-H226, 48 h, read-out: Activity. In short, it runs like this:
(§1)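 Single-dose NCI-60 screen: adherent cells in RPMI 1640 with 5% FBS were exposed to 10 µM for 48 h at 37 °C after a 24 h preincubation. They were fixed in situ with cold TCA (10% final), stained with 0.4% SRB in 1% acetic acid, solubilized in 10 mM Tris base, and read at 515 nm. Percent growth was taken relative to time-zero and control plates.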
On the technique in general: Sulforhodamine B stains cellular protein and so reports cell mass.

A further experiment concerns DU-145. Briefly: Growth inhibition of human DU145 cells assessed as cell growth at 10 uM after 48 hrs by sulforhodamine B assay. In kind it is functional. The conditions noted are these: DU-145, 48 h, read-out: Activity. In short, it runs like this: (§2)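 NCI-60 single-dose screen at 10 µM: cells in RPMI 1640 with 5% FBS, preincubated 24 h, then exposed 48 h at 37 °C. TCA fixation (16% final for suspension cells), SRB staining, absorbance 515 nm. Percent growth relative to time-zero and untreated control plates; negative values indicate cell kill.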

The test system of another experiment is K562. Briefly: Growth inhibition of human K562 cells assessed as cell growth at 10 uM after 48 hrs by sulforhodamine B assay. In kind it is functional. Conditions: K562, 48 h, read-out: Activity. In short, it runs like this:
as §2

The subject of another experiment is MCF7. Briefly: Growth inhibition of human MCF7 cells assessed as cell growth at 10 uM after 48 hrs by sulforhodamine B assay. In kind it is functional. Conditions: MCF7, 48 h, read-out: Activity. Summed up:
as §1

In a further experiment the test system is KM12. Briefly: Growth inhibition of human KM12 cells assessed as cell growth at 10 uM after 48 hrs by sulforhodamine B assay. The experiment is classed as functional. The conditions noted are these: KM12, 48 h, read-out: Activity. Summed up: as §2
Another experiment has as its system SF-295. Briefly: Growth inhibition of human SF295 cells assessed as cell growth at 10 uM after 48 hrs by sulforhodamine B assay. In kind it is functional. The conditions noted are these: SF-295, 48 h, read-out: Activity. Summed up: as §1
The next experiment has as its system HCT-116. Briefly: Growth inhibition of human HCT116 cells assessed as cell growth at 10 uM after 48 hrs by sulforhodamine B assay. The experiment is classed as functional. The conditions noted are these: HCT-116, 48 h, read-out: Activity. Summed up: as §2
The next experiment relates to TK-10. Briefly: Growth inhibition of human TK10 cells assessed as cell growth at 10 uM after 48 hrs by sulforhodamine B assay. The experiment is classed as functional. The conditions noted are these: TK-10, 48 h, read-out: Activity. In short, it runs like this:
(§3)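 Single-dose NCI-60 test at 10 µM. Cells were grown in RPMI 1640 with 5% FBS and 2 mM L-glutamine, preincubated 24 h, with T0 plates TCA-fixed. Exposure was 48 h at 37 °C, 5% CO2. Cells were fixed with cold TCA (final 10%, 4 °C, 60 min), stained with SRB and read at 515 nm. Percent growth was taken relative to T0 and untreated control; negative values denote cell kill.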

The next experiment has as its system U-251. Briefly: Growth inhibition of human U251 cells assessed as cell growth at 10 uM after 48 hrs by sulforhodamine B assay. The experiment is classed as functional. The conditions noted are these: U-251, 48 h, read-out: Activity. In short, it runs like this: as §3
Another experiment has as its system IGROV-1. Briefly: Growth inhibition of human IGROV1 cells assessed as cell growth at 10 uM after 48 hrs by sulforhodamine B assay. The experiment is classed as functional. Conditions: IGROV-1, 48 h, read-out: Activity. In short, it runs like this:
as §2

Another experiment relates to T47D. Briefly: Growth inhibition of human T47D cells assessed as cell growth at 10 uM after 48 hrs by sulforhodamine B assay. The experiment is classed as functional. Conditions: read-out: Activity. In short, it runs like this: as §3

As a reminder, the IC50 is the midpoint of a concentration-inhibition curve. In experiment [1], `CC(C)=CCC/C(C)=C/CC/C(C)=C/CC[C@]1(C)CCc2c3c(cc(C)c2O1)OCN(CCCCCCCCCCO)C3` gave an IC50 of 3600 nM. For the same molecule, the growth at 10 µM in the experiment with NCI-H226 worked out at 89.8%; in the experiment on DU-145 it was 100%; in the experiment with K562, 45.4%; in the experiment with MCF7, 59.2%; in the experiment with KM12 it was 87.2%; in the experiment with SF-295, 114%. Also, the growth at 10 µM came to 65.6% with HCT-116; 101% in the experiment on TK-10; 74% with U-251; 80.1% in the experiment with IGROV-1; 86.1% in the experiment on T47D.

`CC(C)=CCC/C(C)=C/CC/C(C)=C/CC[C@]1(C)CCc2c3c(c(C)c(C)c2O1)OCN(CCCCCCCCCCCCO)C3`: the IC50 in experiment [1] is above 5000 nM. The growth at 10 µM in the experiment on NCI-H226 was determined as 93.3%; with DU-145 it was 109%; in the experiment with K562 it was 80.5%; with MCF7, 100%; in the experiment with KM12, 90.4%; in the experiment on SF-295, 93.5%. Further, the growth at 10 µM stood at 102% in the experiment with HCT-116; 108% in the experiment on TK-10; 90.3% in the experiment with U-251; 102% in the experiment with IGROV-1; 95.8% in the experiment on T47D.

In experiment [1], `COc1ccc(CCNCc2c(O)c(C)c(C)c3c2CC[C@@](C)(CC/C=C(\C)CC/C=C(\C)CCC=C(C)C)O3)cc1OC` gave an IC50 of 1700 nM. In addition, the growth at 10 µM in the experiment with NCI-H226 was determined as 106%; in the experiment on DU-145, 110%; with K562, 42%; in the experiment on MCF7, 29.3%; in the experiment on KM12 it was 60.1%; with SF-295 it was 102%. Besides, the growth at 10 µM in the experiment with HCT-116 is 47.1%; with TK-10, 106%; in the experiment with U-251, 83.7%; in the experiment with IGROV-1 it was 71.5%; in the experiment with T47D it was 83.2%.

`CC(C)=CCC/C(C)=C/CC/C(C)=C/CC[C@]1(C)CCc2c(CNCCc3ccc(O)cc3)c(O)c(C)c(C)c2O1`: 2300 nM corresponded to half-maximal inhibition in experiment [1] (IC50). Moreover, the growth at 10 µM is 105% with NCI-H226; 111% in the experiment with DU-145; 63% in the experiment with K562; 36.9% in the experiment on MCF7; 89.6% in the experiment with KM12; 105% in the experiment with SF-295. Besides, the growth at 10 µM in the experiment with HCT-116 was 61.4%; in the experiment with TK-10 it was 113%; in the experiment on U-251, 93%; in the experiment on IGROV-1 it was 78.5%; in the experiment with T47D it was 99.1%.

Take `COc1ccc(CCN2COc3c(C)c(C)c4c(c3C2)CC[C@@](C)(CC/C=C(\C)CC/C=C(\C)CCC=C(C)C)O4)cc1OC`: the IC50 in [1] amounted to 1800 nM. In addition, the growth at 10 µM in the experiment on NCI-H226 turned out to be 97%; in the experiment on DU-145, 111%; with K562 it was 78.3%; with MCF7 it was 77.5%; in the experiment with KM12, 96.4%; in the experiment with SF-295, 108%. Further, the growth at 10 µM in the experiment with HCT-116 turned out to be 91.9%; with TK-10 it was 105%; in the experiment with U-251, 88.4%; in the experiment with IGROV-1 it was 87.4%; with T47D, 98%.

In the case of `CC(C)=CCC/C(C)=C/CC/C(C)=C/CC[C@]1(C)CCc2cc(O)c(C)c(C)c2O1` [GAMMA-TOCOTRIENOL], the growth at 10 µM in the experiment with NCI-H226 is 90.8%; in the experiment on DU-145 it was 99.7%; in the experiment with K562, 85%; with MCF7, 84.1%; in the experiment on KM12, 107%; in the experiment on SF-295, 105%. Moreover, the growth at 10 µM stood at 109% with HCT-116; 122% with TK-10; 102% in the experiment on U-251; 96.3% in the experiment on IGROV-1; 82.5% with T47D.
